Experiments:
[1] = Tmax in CD1 mouse at 10 mg/kg, po measured after 0.083 to 24 hrs by UHPLC-TOF method; assay type: ADME, organism-based; details: in vivo, time 0.083-24 hrs
Method in brief: (§1)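 Male CD-1 mice, acclimatized and individually housed, dosed IV and PO as amorphous-solid suspension. Terminal cardiac-puncture blood into heparinized tubes on wet ice, centrifuged at 4 °C within 15 min; plasma snap-frozen at −20 °C. IV arm sampled 2 min–24 h, oral arm 5 min–24 h. Plasma analysed by UHPLC-quadrupole-TOF MS.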

[2] = Half life in Beagle dog hepatocytes at 3 uM assessed per million cells measured up to 60 mins by LC-MS/MS analysis; assay type: ADME, cell-based, Canis lupus familiaris, Hepatocyte
[3] = Protein binding in dog plasma assessed as unbound fraction at 5 uM by LC-MS/MS analysis based equilibrium dialysis method; assay type: ADME, cell-free, Canis lupus familiaris
[4] = Cardiotoxicity in guinea pig assessed as effect on QT interval; assay type: toxicity, Cavia porcellus
[5] = Cmax in CD1 mouse at 10 mg/kg, po measured after 0.083 to 24 hrs by UHPLC-TOF method; assay type: ADME, organism-based; design: route oral, time 0.083-24 hrs, dose 10 mg/kg; details: in vivo
[6] = Oral bioavailability in Beagle dog at 3 mg/kg measured after 0.03 to 24 hrs by UHPLC-TOF method; assay type: ADME, organism-based, Canis lupus familiaris; details: Beagle, in vivo, time 0.03-24 hrs
Method in brief: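 Dogs examined by a veterinary surgeon before each session, fed 2 h post-dose, water ad libitum, dosed as amorphous-solid suspension. Serial blood into heparinized tubes, centrifuged at 4 °C for 10 min at 3000g; plasma snap-frozen at −20 °C. IV sampling 2 min–24 h, oral 15 min–24 h. Plasma analysed by UHPLC-quadrupole-TOF MS.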

Human orthopneumovirus [7] = experiment: Antiviral activity against Respiratory syncytial virus A Memphis 37b infected in human assessed as reduction in mean AUC of viral load at 200 mg administered twice daily administered for 5 days by cell-based infectivity assay; assay type: functional; design: scale not given: the % may be the effect or the level left; details: time 5 day
Method in brief: (§2)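 Healthy adult volunteers aged 18–45 with low serum pre-existing RSV-specific antibodies were challenged on day zero with about 4 log10 PFU of RSV-A Memphis 37b. Subjects were randomized into 3 equal groups: 200 mg, 350 mg or placebo twice daily for 5 days, begun after infection was confirmed. Viral load in nasal wash was measured by RT-qPCR or by cell-based infectivity assay, and AUC was compared with placebo.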

Human orthopneumovirus [8] = experiment: Antiviral activity against Respiratory syncytial virus A Memphis 37b infected in human assessed as reduction in mean AUC of viral load at 350 mg administered twice daily administered for 5 days by cell-based infectivity assay; assay type: functional; design: scale not given: the % may be the effect or the level left; details: time 5 day; method in brief: as §2
[9] = Oral bioavailability in CD1 mouse at 10 mg/kg measured after 0.03 to 24 hrs by UHPLC-TOF method; assay type: ADME, organism-based; details: in vivo, time 0.03-24 hrs; method in brief: as §1
[10] = Half life in rat hepatocytes at 3 uM measured up to 60 mins by LC-MS/MS analysis; assay type: ADME, cell-based, Hepatocyte
[11] = Protein binding in rat plasma assessed as unbound fraction at 5 uM by LC-MS/MS analysis based equilibrium dialysis method; assay type: ADME, cell-free

## NCc1ccc2c(c1)nc(CN1C(=O)C3(CC3)c3ccc(F)cc31)n2CCCC(F)(F)F [SISUNATOVIR]
[1]
  Tmax: 2 h
[2]
  half-life at 3 µM: 9.67 h
[3]
  fraction unbound at 5 µM: 0.27
[4]
  Activity: Toxic
[5]
  Cmax: 224 ng/mL
[6]
  bioavailability: 44.2%
Human orthopneumovirus [7]
  Activity: 76.42%
Human orthopneumovirus [8]
  Activity: 68.6%
[9]
  bioavailability: 46.4%
[10]
  half-life at 3 µM: 1.55 h
[11]
  fraction unbound at 5 µM: 0.52

— ChEMBL document CHEMBL4825662 (J Med Chem, 2021)
